According to ChEMBL document CHEMBL5113379, “4-Oxooctahydroquinoline-1(2H)-carboxamides as hepatitis B virus (HBV) capsid core protein assembly modulators” (Bioorg Med Chem Lett, 2022):
Active and inactive are the calls of the source. The rule behind the calls is not given here.

How the values were obtained:
[1] = Cytotoxicity against mouse […] measured by MTT assay; format: toxicity, cell-based, AML12HBV10; conditions: aml12hbv10
Summary of the method: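 Cytotoxicity was measured by MTT assay in the stable HBV line AML12HBV10, derived from immortalized mouse hepatocytes (AML12), and CC50 was determined.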

Hepatitis B virus = experiment: Antiviral activity against HBV infected in mouse AML12HBV10 cells assessed as reduction in viral replication incubated for 48 hrs and measured by [alpha-32P]UTP-labeled radio-probe based dot blot hybridization assay; format: functional, organism-based
Summary of the method: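 The test used the stable HBV line AML12HBV10, derived from immortalized mouse hepatocytes (AML12). HBV replication was measured by dot blot hybridization and EC50 was determined.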

[2] = Metabolic stability in mouse liver microsomes assessed as half-life; format: ADME, Microsome; conditions: microsomes
HepDES19 [3] = experiment: Antiviral activity against HBV infected in human HepDES19 cells assessed as reduction of capsid associated HBV DNA 1 uM measured by agarose gel electrophoresis-based particle gel assay; format: functional, cell-based
Summary of the method: (§1)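 HepDES19 cells were kept with tetracycline to block pgRNA transcription (negative control) or without it to induce pgRNA transcription and HBV DNA replication. Compounds (1, 2 or 5 μM) or DMSO were added starting 24 h after tet removal and kept for 6 days.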

[4] = Metabolic stability in human liver microsomes assessed as half-life; format: ADME, Microsome; conditions: microsomes
HepDES19 [5] = experiment: Antiviral activity against HBV infected in human HepDES19 cells assessed as reduction of capsid associated HBV DNA 5 uM measured by agarose gel electrophoresis-based particle gel assay; format: functional, cell-based; summary of the method: as §1
HepDES19 [6] = experiment: Antiviral activity against HBV infected in human HepDES19 cells assessed reduction of amounts of encapsidated pgRNA 5 uM […] by northern blot hybridization assay; format: functional, cell-based
Summary of the method: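 In tet-inducible HepDES19 cells, pgRNA transcription was induced by tetracycline removal; tet-maintained cells were the negative control. Treatment with DMSO or compound at 2 or 5 μM began 24 h after tet removal and lasted 6 days. Encapsidated pgRNA was detected by Northern blot hybridization, with ribosomal RNA as loading control.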

[7] = Hepatitis B virus, AML12HBV10, 48 h

| Structure (SMILES) | CC50 [1] [µM] | EC50 (Hepatitis B virus; [7]) [µM] | also measured |
| --- | --- | --- | --- |
| O=C1CC(c2ccccc2)N(C(=O)Nc2ccc(F)c(Cl)c2)c2ccccc21 (stereo unspecified) | > 50 | 2.89 | – |
| O=C1CCC(C(=O)Nc2ccc(F)c(Cl)c2)c2ccccc21 (stereo unspecified) | > 100 | 1.67 | t1/2 [2]: 5.8 min |
| O=C(Nc1ccc(F)c(Cl)c1)N1CCOc2cccnc21 | 26.3 | > 10 | – |
| C=C1[C@H](CO)[C@@H](O)C[C@@H]1n1cnc2c(=O)[nH]c(N)nc21 | – | – | Activity (HepDES19 [3]): Active |
| O=C1CCN(C(=O)Nc2cc(F)c(F)c(F)c2)[C@@H]2CCCC[C@H]12 | > 100 | 2.41 | – |
| O=C(NC1CC(F)(F)C1)c1cccc2c1OCCO2 | > 100 | > 10 | – |
| O=C(Nc1ccc(F)c(Cl)c1)c1cc(S(=O)(=O)N2CCC(O)CC2)cc2c1OCCO2 | > 50 | 5.57 | – |
| CCC(C)NS(=O)(=O)c1cc2c(c(C(=O)Nc3ccc(F)c(Cl)c3)c1)OCCO2 (stereo unspecified) | > 33.3 | 1.64 | t1/2 [4]: 37.4 min; t1/2 [2]: 16.4 min |
| O=C1CC2CC1CN2C(=O)Nc1ccc(F)c(Cl)c1 (stereo unspecified) | > 100 | > 10 | – |
| O=C1CCN(C(=O)Nc2ccc(F)c(Cl)c2)C2CCCCC12 (stereo in doubt; 60) | – | – | t1/2 [4]: 48 min; t1/2 [2]: 7 min; EC50 (Hepatitis B virus; aml12hbv10): 1.86 µM |
| O=C(Nc1ccc(F)c(Cl)c1)N1CCS(=O)(=O)c2ccccc21 | > 100 | > 10 | – |
| O=C(Nc1ccc(F)c(Cl)c1)c1cccc2c1OC(F)(F)O2 | > 100 | 0.11 | t1/2 [4]: 16.4 min; t1/2 [2]: 11 min |
| N#Cc1cc(NC(=O)N2CCC(=O)[C@H]3CCCC[C@H]32)ccc1F | > 20 | 0.85 | – |
| Cc1cc(NC(=O)N2CCC(=O)[C@H]3CCCC[C@H]32)ccc1F | > 20 | 0.38 | – |
| O=C1CCN(C(=O)Nc2ccc(F)c(Cl)c2)c2ccc(Cl)cc21 | > 100 | 4.83 | – |
| O=C1CCN(C(=O)Nc2ccc(F)c(Cl)c2)C(Cc2ccccc2)C1 (stereo unspecified) | > 20 | 5.11 | – |
| O=C1CCN(C(=O)Nc2ccnc(Cl)n2)[C@@H]2CCCC[C@H]12 | > 100 | > 10 | – |
| O=C1CCN(C(=O)Nc2ccc(F)c(Cl)c2)C(c2ccccc2)C1 (stereo unspecified) | > 100 | 5.01 | – |
| O=C(Nc1ccc(F)c(Cl)c1)C1CCCc2ccccc21 (stereo unspecified) | 25 | 9.4 | – |
| CC1(C)Cc2cccc(C(=O)Nc3ccc(F)c(Cl)c3)c2O1 | > 50 | 1.48 | – |
| O=C1CCN(C(=O)Nc2ccc(F)c(Cl)c2)C2CCCCC12 (stereo in doubt; 61) | – | – | Activity (HepDES19 [5]): Active; Activity (HepDES19 [6]): Active |
| O=C(CC1COCCO1)Nc1ccc(F)c(Cl)c1 (stereo unspecified) | > 100 | 5.02 | – |
| O=C(Nc1ccc2c(c1)OCO2)c1cccc2c1OCCO2 | > 100 | 4.2 | – |
| O=C1COc2cccc(C(=O)Nc3ccc(F)c(Cl)c3)c2N1 | > 50 | > 10 | – |
| O=C1CC2CCC(C1)N2C(=O)Nc1ccc(F)c(Cl)c1 | > 100 | > 10 | – |
| O=C(Nc1ccc(F)c(Cl)c1)c1cccc2cc[nH]c12 | > 33.3 | 4.48 | – |
| O=C1CCN(C(=O)Nc2ccc(F)c(C(F)(F)F)c2)[C@@H]2CCCC[C@H]12 | > 20 | 0.97 | – |
| O=C1CCN(C(=O)Nc2ncc(F)c(Cl)n2)[C@@H]2CCCC[C@H]12 | > 50 | > 10 | – |
